# This is a sample that favours compounds with a hit; in the whole collection about 1.6% have one here.
# Tn7 DDE FP: inhibitors of Tn7 peptide binding to human fibrin DD(E). P02675. FP displacement of FITC-Tn7 peptide from fibrin DD(E); 0% = median of compound wells per plate. inhibition, % at 8.3 µM. 370,000 compounds, 0.13% hits. AID 720508;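 active = inhibition above the mean of compounds falling within the control limits plus 3 SD of them, cut at about 14% in these data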;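 also: 0% = plate median of compound wells and 100% = 10 µM Aha-Tn7 peptide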
#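 system = human fibrin DD(E) protein | quantity = DD(E) 2 µM final | medium = Tris/NaCl/CaCl2 buffer, pH 7.8 | also added = labelled Tn7 tracer, 0.1 µM | compound dosing = single point at 8.3 µM | timing = compound with protein 10 min, then 3 h after probe, room temperature | signal = FP measurement | benchmarks = Aha-Tn7 high control | repeats = one replicate per compound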
# ADAM10 inh: ADAM10 inhibition, QFRET primary screen; 370,000 compounds, 0.62% hits; recombinant ADAM10, EDANS/DABCYL FRET peptide cleavage, 3 h; AID 720582; inhibition, % at 7 µM; O14672;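 active = inhibition above a per-campaign cutoff equal to the mean of compounds falling between control-based bounds plus 3 SD, cut at about 20% in these data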;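 also: 0% = DMSO wells while the 100% control is not disclosed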
# Target sequence (O14672 214-748 limits assumed): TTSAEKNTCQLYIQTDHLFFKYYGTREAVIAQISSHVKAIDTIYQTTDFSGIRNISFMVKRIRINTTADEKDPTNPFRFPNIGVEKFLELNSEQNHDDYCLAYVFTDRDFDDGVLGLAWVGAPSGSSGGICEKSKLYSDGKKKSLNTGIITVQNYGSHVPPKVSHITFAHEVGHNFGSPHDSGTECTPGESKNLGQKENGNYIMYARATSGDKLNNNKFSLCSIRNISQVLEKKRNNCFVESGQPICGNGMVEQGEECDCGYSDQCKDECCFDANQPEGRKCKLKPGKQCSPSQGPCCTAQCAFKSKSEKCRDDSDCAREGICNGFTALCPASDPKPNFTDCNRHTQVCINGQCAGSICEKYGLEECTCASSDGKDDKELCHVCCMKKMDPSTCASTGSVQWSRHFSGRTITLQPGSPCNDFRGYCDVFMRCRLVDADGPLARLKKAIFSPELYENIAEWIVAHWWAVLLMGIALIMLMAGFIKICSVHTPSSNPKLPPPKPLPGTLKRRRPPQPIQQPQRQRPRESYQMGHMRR
# DDE Tn6 FP inh: DD(E)-Tn6 binding inhibition, primary FP screen; Fibrin DD(E) TRITC-Tn6 fluorescence polarization displacement; inhibition, % at 8.3 µM; 370,000 compounds, 0.21% hits;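 active = inhibition above a per-campaign cutoff: mean of compounds within control limits plus 3 SD, cut at about 15% in these data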;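 also: 0% = median of all compound wells on the plate and 100% = blocking peptide control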
# MT1-MMP act inh: blocks activation of human MT1-MMP; P50281; HT1080 RFP-PRO-GFP cells, GFP/RFP ratio fluorescence, overnight; percent of plate control window, DMSO zero; GFP/RFP ratio change, % at 20 µM; 360,000 compounds, 0.061% hits; AID 651647;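 active = GFP/RFP ratio change of at least 30% with cell ATP level not reduced by more than half and red fluorescence within 50% of control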
#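 Compound: 20 µM single dose, 1% DMSO / System: HT1080 RFP-PRO-GFP cells / Controls: DMSO and RFP-L50D-GFP cell wells / Read-out basis: GFP/RFP fluorescence ratio / Schedule: overnight compound exposure at 37 °C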
# ADAM17 inh: inhibitors of human ADAM17. 370,000 compounds, 0.83% hits. P78536. inhibition, % at 6.95 µM. recombinant ADAM17, EDANS/DABCYL FRET peptide cleavage;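 active = inhibition above the mean of compounds lying between control limits plus 3 SD, set per campaign, cut at about 8.5% in these data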;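 also: 0% = DMSO-only wells as the low control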
# ADAM10 ctr: ADAM10 inhibition, counter-screen for ADAM17 exosite hits | shares compounds with ADAM17 inh | 2,900 compounds, 47% hits | AID 743256 | recombinant ADAM10, EDANS/DABCYL FRET peptide cleavage, 3 h | inhibition, % at 6.95 µM;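 active = mean inhibition over the triplicate runs exceeds the activity threshold set in the earlier primary screen, cut at about 20% in these data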;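 also: 0% = DMSO wells and 100% = marimastat wells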
# ADAM17 confirm: confirmation of inhibitors of human ADAM17; shares compounds with ADAM17 inh; inhibition, % at 6.95 µM; recombinant ADAM17, EDANS/DABCYL QFRET peptide cleavage; 2,900 compounds, 65% hits; AID 743257;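 active = mean inhibition across replicates above the hit cutoff set in the primary screen, cut at about 8.5% in these data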;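 also: 0% = DMSO wells and 100% = marimastat wells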
# * marks the source's active call; other numbers are inactive results; i = inactive; . = no result given.
SMILES,Tn7 DDE FP,ADAM10 inh,DDE Tn6 FP inh,MT1-MMP act inh,ADAM17 inh,ADAM10 ctr,ADAM17 confirm
CCCNc1ncnc2onc(C)c12,5,5,3,2,9.8*,11,9
O=[N+]([O-])c1ccc(C2=NN(CCO)C(=Nc3ccc(OC(F)(F)F)cc3)SC2)cc1,-4,12,0,-1,12*,32*,18*
O=C(NCCc1ccccc1)OCc1cn(Cc2ccc(F)cc2F)nn1,-2,2,3,.,-4,.,.
CCC(c1c[nH]c2ccccc12)c1cn(C)c2ccccc12 (configuration not stated),-1,-5,2,.,0,.,.
CCN(CC)c1ccc(S(=O)(=O)N2CCOCC2)cc1NC(=O)COC(=O)/C=C/c1ccccc1,-10,11,-2,-3,8.8*,14,11*
CC(C)CNS(=O)(=O)c1ccc(CCC(=O)Nc2cc(Cl)ccc2Oc2ccccc2)cc1,0,19,-4,-2,9.7*,39*,21*
C#CCNC(=O)C[C@H]1C[C@@]2(C(=O)OC)C(=C[C@H](C(C)C)O[C@@H]2C2CC2)N(Cc2cccc3ccccc23)C1=O,-2,10,-3,.,8.9*,6,8
O=S1(=O)CCOC[C@H](Cc2ccccc2)N1Cc1ccccc1,-9,8,-11,1,3,.,.
CN(C)CCNC(=O)c1ccc2c(=O)n(Cc3ccc(Cl)cc3)c(=S)[nH]c2c1,-7,16,-10,4,9.1*,-9,2
CN(Cc1ccccc1)C(=O)c1[nH]cnc1C(=O)Nc1ccccc1,-5,5,14,5,4,.,.
Cc1cc(N2CCN(C(=O)OC(C)(C)C)C[C@@H]2C)ccc1N1CCN(Cc2ccccc2)[C@H](C)C1,2,0,1,.,4,.,.
Cc1ccccc1NC(=O)C[C@H]1CC[C@H]2[C@@H](COc3ccc(NC(=O)Nc4ccccc4)cc3C(=O)N2C)O1,0,2,-4,.,-6,.,.
CC(=O)Nc1ccc(Sc2ncnc3scc(-c4ccccc4)c23)cc1,-5,7,-4,-7,10*,14,10.0*
Cc1cccc(-c2nnc(SCC(=O)Nc3ccc(OCc4ccccc4)cc3)n2Cc2ccco2)c1,-2,11,-4,.,4,.,.
COc1ccc(S(=O)(=O)N2CCCOC2CNC(=O)C(=O)NCCO)cc1 (configuration not stated),-3,5,5,-1,10.0*,7,9.4*
COc1cccc(NC(=O)CC2SC(=Nc3ccccc3)NC2=O)c1 (configuration not stated),0,-3,-8,6,-1,.,.
Cc1cc2cc(CN(CCCO)S(=O)(=O)c3cccc4nsnc34)c(=O)[nH]c2cc1C,-3,13,-1,5,10*,-2,5
COc1ccc(-n2c(SCC(=O)Nc3cc(C)c(NC(=O)c4ccccc4)cc3OC)nnc2-c2cccnc2)cc1,6,0,0,.,-1,.,.
O=C(NC1CCCCC1)O[C@H]1CC[C@@]23CCCN2C(=O)CCC[C@H]3C1,3,4,2,.,0,.,.
O=C(NCc1ccccc1)[C@@H]1CCCN1C(=O)[C@H]1CCCN1C(=O)c1ccccc1C(F)(F)F,1,0,-1,.,-2,.,.
COCC(=O)Nc1ncc(S(=O)(=O)c2ccc([N+](=O)[O-])cc2)s1,0,-2,-3,3,-5,.,.
CCc1ccc([C@H]2[C@@H]3C(=O)C[C@@H]4C(=O)N(c5ccccc5)C(=O)[C@@H]4[C@@H]3CN2S(=O)(=O)c2ccc(C)cc2)cc1,0,10,-3,3,8.7*,10,10*
N=C(N)SCc1ccccn1,2,-2,-10,1,-2,.,.
C[C@@]12C(=O)Nc3ccccc3C(=O)N1[C@H]1c3cc(Br)ccc3OC[C@@H]1[C@@H]2c1ccccc1,5,19,5,-14,8.6*,20*,11*
COc1cc(/C=N/NC(=O)c2cc(-c3ccccc3OC(C)C)nc3ccccc23)ccc1O,3,17,-4,1,11*,17,15*
SMILES,Tn7 DDE FP,ADAM10 inh,DDE Tn6 FP inh,MT1-MMP act inh,ADAM17 inh,ADAM10 ctr,ADAM17 confirm
COc1cccc(NC(=O)C2CCN(S(=O)(=O)c3ccc4c(c3)CC(C)N4C(C)=O)CC2)c1 (configuration not stated),1,11,-4,-1,-4,.,.
O=C(Nc1cccc(-c2csc(-c3ccccc3)n2)c1)c1cccs1,-6,19,3,7,9.8*,19,12*
COc1cc(OC)cc(N(C(=O)C2COc3ccccc3O2)C(C(=O)NC2CCCCC2)c2ccc(O)cc2)c1 (configuration not stated),3,15,-4,-51,11*,15,10*
O=C(Oc1ccc(Br)cc1C(=O)/C=C/c1ccccc1F)c1ccco1,0,20,-7,-4,11*,11,5
COC(=O)Cc1nnn2c1[C@H](C)[C@H](c1ccccc1Br)OC[C@@H]2c1ccccc1,3,5,-3,.,0,.,.
COc1cccc(CN(C)C(=O)c2cc(COc3ccc(-n4cncn4)cc3)on2)c1,-6,8,1,1,8.7*,3,4
Cc1nc(-c2cccc(NC(=O)c3cccs3)c2)cs1,-4,4,-2,14,-1,.,.
Cc1cccc(CSCCNC(=O)c2ccc(N(C)S(=O)(=O)c3ccccc3)cc2)c1,-1,19,0,4,11*,23*,12*

# Assay outcomes (PubChem)
